Measured values pooled from the literature.
Protocols differ between the studies behind these lines.
Target: Fibroblast growth factor receptor 2 (FGFR2, Homo sapiens, UniProt P21802)

With `C[C@@H]1CN(c2ccc3ncc(-c4ccc5[nH]nc(C6CC6)c5c4)n3n2)C[C@H](C)O1` the remaining binding was 100% (binding; competition with immobilised ligand; 50 nM).
`CN(CCCC(F)(F)F)c1nccc(-c2cnn3ncccc23)n1` has a remaining binding of 89% (binding; 1 µM).
`O=C(c1ccc(Nc2ncc(Cl)c(-c3ccc(Cl)s3)n2)cc1)N1CCC(N2CCCC2)CC1` has a remaining binding of 4.4% (binding; competition with immobilised ligand; 1 µM).
With `N#Cc1ccccc1CSc1nnc2c(n1)[nH]c1ccccc12` the remaining binding was 91% (binding; competition with immobilised ligand; 10 µM).
`CCCOc1ccc([C@@H]2[C@@H](C(=O)O)[C@H](c3ccc4c(c3)OCO4)CN2CC(=O)Nc2c(CC)cccc2CC)cc1` has a remaining binding of 100% (cell-free assay; competition with immobilised ligand; 1 µM).
The remaining binding of `O=C(NCCCN1CCOCC1)c1ccc(Nc2ncc(Cl)c(-c3ccc(Cl)s3)n2)cc1` is reported as 29% (binding; competition with immobilised ligand; 1 µM).
For `CCN1CCN(Cc2ccc(C(=O)Nc3ccc(C)c(Oc4ccc5c(c4)CC(=O)N5)c3)cc2C(F)(F)F)CC1`, the remaining binding was 83% (binding; competition with immobilised ligand; 1 µM).
The remaining binding of `C[C@H](NC(=O)c1cnc2n1[C@](C)(Cc1ccc(C#N)cc1)C(=O)N2c1cc(Cl)c(F)c(Cl)c1)C(=O)NC1(c2ccccn2)CC1` is reported as 100% (cell-free assay; competition with immobilised ligand; 1 µM).
The remaining binding of `COc1ncc2cc3ccccc3nc2c1C#N` is reported as 93% (cell-free assay; competition with immobilised ligand; 5 µM).
`O=C(O)c1cc(-c2ccc(C3CCNCC3)cc2)c2ccc(-c3ccc(C(F)(F)F)cc3)cc2c1` has a remaining binding of 100% (cell-free assay; competition with immobilised ligand; 1 µM).
With `F[C@@H]1CCN(c2nccc(-c3cnn4ncccc34)n2)C1` the remaining binding was 100% (binding; 1 µM).
`Cc1nccc(COC(=O)N2C[C@@H]3[C@@H](CNC(=O)c4ccc5[nH]nnc5c4)[C@@H]3C2)n1` gave a remaining binding of 78% (cell-free assay; competition with immobilised ligand; 1 µM).
The remaining binding of `N[C@H]1CCN(c2nccc(-c3cnn4ncccc34)n2)C1` is reported as 92% (binding; 1 µM).
With `COc1cnc(Nc2cccc(S(N)(=O)=O)c2)nc1N1CCN(c2ccccc2)C(=O)C1` the remaining binding was 90% (binding; competition with immobilised ligand; 1 µM).
`Nc1ncc2c(n1)-c1c([nH]c3ccc(C#CC4CC4)cc13)CCCC2` gave a remaining binding of 99% (binding; competition with immobilised ligand; 1 µM).
`COc1cnc(Nc2cccc(S(N)(=O)=O)c2)nc1N1CCN(c2ccccc2)CC1` has a remaining binding of 90% (binding; competition with immobilised ligand; 1 µM).
`FC(F)(F)Oc1cccc(-c2cnc3ccc(-c4ccncc4)nn23)c1` has a remaining binding of 81% (cell-free assay; competition with immobilised ligand; 5 µM).
`Cc1cc(-n2nc(Cc3cc(F)cc(C(F)(F)F)c3)nc2C)ccc1C(N)=O` has a remaining binding of 100% (cell-free assay; competition with immobilised ligand; 1 µM).
For `Cc1cnn2ncc(-c3ccnc(N(C)C)n3)c2c1`, the remaining binding was 98% (binding; 1 µM).
For `COc1ccc2cc(OCC3(C(=O)O)CN(C(=O)c4ccc(F)cc4)C3)ccc2c1`, the remaining binding was 100% (cell-free assay; competition with immobilised ligand; 1 µM).
`c1cnn2ncc(-c3ccnc(N4CCC45COC5)n3)c2c1` has a remaining binding of 100% (binding; 1 µM).
`O=C(c1ccc(Nc2nccc(-c3cc4ccccc4s3)n2)cc1)N1CCC(N2CCCC2)CC1` gave a remaining binding of 77% (binding; competition with immobilised ligand; 1 µM).
For `CN(C)c1nccc(-c2cnn3ncccc23)n1`, the remaining binding was 100% (binding; 1 µM).
The remaining binding of `O=C(NCC1CCOCC1)c1n[nH]cc1NC(=O)c1c(F)cccc1F` is reported as 100% (binding; competition with immobilised ligand; 1 µM).
For `C[C@H]1CCN(c2nccc(-c3cnn4ncccc34)n2)C1`, the remaining binding was 100% (binding; 1 µM).
With `CN1CCN(c2cnc3c(C4CCN(C(=O)c5ccc(OC(F)(F)F)cc5N)CC4)ncnc3c2)CC1` the remaining binding was 100% (cell-free assay; competition with immobilised ligand; 1 µM).
